One assay deals with SaHepPPS (Staphylococcus aureus, UniProt Q2FYG6). The experiment in a line: biochemical. The format is biochemical. The settings on record: for Kd: substrate inhibition at high substrate concentrations.
In assay [1] the test system is coupling enzymes (phosphatase and purine nucleoside phosphorylase). The experiment in a line: Control: inhibition of the coupling enzymes by high FPP and IPP. The format is biochemical.
The subject of the next assay is B. subtilis. Nature of the assay: Synergy/antagonism two-drug combination assay. The format is cell-based, Bacillus subtilis. The settings on record: 10 + sulfamethoxazole. An outline of the steps: (§1)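 Checkerboard-style two-drug combinations of the test compound with antibiotics. Conversely, the test compound ran as a 3× gradient, 40 μg/mL to 18 ng/mL, with each antibiotic at half its MIC. New MICs came from Gompertz fits.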

The subject of assay [2] is B. subtilis and S. aureus. Nature of the assay: Synergy/antagonism assays, average FICI over both organisms. The format is cell-based. The settings on record: drugs in combination with 10, both organisms, n = 24. An outline of the steps:
as §1

Another assay deals with S. aureus. Nature of the assay: Synergy/antagonism two-drug combination assay. The format is cell-based, Staphylococcus aureus. An outline of the steps: as §1
Assay [3] deals with S. aureus (Newman strain). The experiment in a line: S. aureus cell growth inhibition. The assay is classed as cell-based, Staphylococcus aureus.
A further assay concerns human FPPS. Particulars: cited from earlier work.

Several values for one entry are separate records, joined by “and”; a condition that tells them apart may be missing. Equal values may be shown once. Read-outs that look alike come from different tables or passages of the source.

The Kd is a measure of binding affinity in units of concentration. Regarding `CC(C)=CCC/C(C)=C/CC/C(C)=C/CO[P@@](=O)(O)OP(=O)(O)O` (stereo in doubt) [FPP, farnesyl diphosphate], the equilibrium dissociation constant (Kd) on SaHepPPS (Kd (dissociation constant for the inhibitory SES ternary complex)) was 35 µM and ~35 µM. Further, the “inhibition of the coupling enzymes” value in assay [1] was “this is not the case”.

As a reminder, the Km is the substrate concentration at which the rate is half of its maximum. One may read the Vmax as the rate approached at saturating substrate. In the case of `CC(C)=CCC/C(C)=C/CC/C(C)=C/CC/C(C)=C/COP(=O)(O)OP(=O)(O)O` [GGPP, geranylgeranyl diphosphate], on SaHepPPS (GGPP as substrate), the Km was 652 µM and the Vmax worked out at 2.2 µM/min. Besides, the “substrate-inhibition effect at high concentrations” value at SaHepPPS (high concentrations) is recorded as “did not exhibit the substrate-inhibition effect”.

In the case of `C=C(C)CCOP(=O)(O)OP(=O)(O)O` [IPP, isopentenyl diphosphate], at SaHepPPS (read-out: Kd (dissociation constant for the inhibitory SES ternary complex)), the equilibrium dissociation constant (Kd) came out at 300 ± 40 µM. Besides, the “inhibition of the coupling enzymes” value in assay [1] is given as “this is not the case”.

With `CCCCCCCCCCCCC[n+]1ccn(CC(P(=O)([O-])O)P(=O)(O)O)c1` (centres unmarked) [compound 10], the FICI with B. subtilis stood at 1.73; with S. aureus (10 + ampicillin), 1.40; with S. aureus (10 + tetracycline) it was 1.85. Further, the FICIavg in assay [2] is on record as 1.43 ± 0.37. In assay [3], the “IC50 for S. aureus cell growth inhibition” value worked out at 7 µg/mL.

The IC50 is the concentration that gives 50% inhibition. Lower therefore signals inhibition by little substance. For the compound `O=P(O)(O)C(O)(Cn1ccnc1)P(=O)(O)O` [compound 15, zoledronate], the half-inhibitory concentration (IC50) on SaHepPPS is around 100 µM. Also, the “activity against human FPPS” value with human FPPS is reported as “potent activity”.
